Compounds with a hit are over-represented: about 5.1% of the library has one in this group of screens.
STAT1 inh – STAT1 signaling inhibition. NIH 3T3 STAT1-luciferase reporter, IFN-gamma, luminescence. inhibition, % at 5.5 µM. 200,000 compounds, 0.35% hits. AID 920;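 active = inhibition above a set limit, the mean inhibition across all tested compounds plus 3 SD, cut at about 34% in these data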;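 note: 0% = IFN-gamma with DMSO and 100% = IFN-gamma with 300 µM nifuroxazide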
APP 5'UTR act – APP 5'UTR luciferase reporter activation. activation, % at 2 µM. AID 1276. 190,000 compounds, 1% hits. SH-SY5Y APP 5'UTR luciferase reporter, luminescence; zero percent = DMSO vehicle wells;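 active = activation above a set limit, based on mean plus 3 SD of controls, cut at about 140% in these data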
NF-kB neuron act – NF-kB expression increase, human neuronal cells. 190,000 compounds, 1.6% hits. NF-kB reporter expression; active compounds read high. AID 1239. fold change at 12.5 µM; in the data active = fold change above about 3.3
STAT1 act – increases IFN-gamma driven STAT1 reporter signal; NIH 3T3 STAT1-luciferase reporter, luminescence; 100% = IFN-gamma alone, no compound; activation (% of control), % at 5.5 µM; 200,000 compounds, 2.6% hits; AID 932;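 active = activation above the screen-wide mean activation plus 3 SD, cut at about 130% in these data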;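 note: raw ratio to IFN-gamma control signal so 100% means no change and 0% no light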
STAT3 activator – STAT3 signaling activation; U3A cells, IL-6 STAT3-luciferase reporter, luminescence; 100% = signal with IL-6 EC80 alone; 190,000 compounds, 0.91% hits; activation (% of control), % at 5.6 µM;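 active = activation above the screen-wide mean of compound activation plus 3 SD, cut at about 130% in these data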;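 note: 0% = background luminescence of wells with medium and substrate only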
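Material: human U3A cells carrying STAT3-luciferase construct. Measured by: reporter luminescence signal. Timing: compound 1 h, then IL-6 6 h at 37 °C.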
STAT3 inh – reduces IL-6 driven STAT3 reporter signal. U3A cells, IL-6 STAT3-luciferase reporter, luminescence; host cell line lacks STAT1. inhibition, % at 5.5 µM. 190,000 compounds, 0.89% hits. AID 862;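 active = inhibition above the mean inhibition across all screened compounds plus 3 SD, cut at about 44% in these data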;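 note: 0% = DMSO only wells and 100% = 100 µM nifuroxazide control wells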
An asterisk follows results filed as active; nt = not tested or not shown.

SMILES	STAT1 inh	APP 5'UTR act	NF-kB neuron act	STAT1 act	STAT3 activator	STAT3 inh
C=C1c2ccccc2NC(=O)N1c1ccc(OC)cc1	1	20	1.3	98	87	19
CCOC(=O)c1cnc(Nc2nc3ccccc3o2)nc1CSC(=S)N(CC)CC	-6	-41	24*	105	101	-2
CCN(CC)c1ccc(C(=O)Nc2cccc(F)c2)cc1	-30	181*	8.4*	127	77	35
COc1cccc(NC(=O)C(NC2CCCC2)c2ccccc2)c1 (centres undefined)	3	1	1.1	98	104	0
O=C(Nc1ccccn1)c1csc2c1CCCC2	-43	133	3.9*	137*	100	3
Cc1nc(NC(=O)CSc2cc(C)c3ccccc3n2)c(Cl)cc1Cl	-3	9	2	102	107	-9
CCOC(=O)c1ccc(NC(=O)N2CCN(Cc3ccccc3)CC2)cc1	-10	15	0.83	108	133*	-28
CCOc1ccc(NS(=O)(=O)c2ccc(NS(C)(=O)=O)cc2)cc1	-1	7	0.96	99	94	12
COc1cc(C(=O)NCc2cc(C)nc3ccccc23)cc(OC)c1OC	12	-3	1.1	90	95	11
Cc1nc(N/N=C/c2ccccn2)sc1C	80*	-5	1.1	29	25	89*
COc1ccc2oc(=O)c(-c3csc(Nc4ccc(O)cc4)n3)cc2c1	-17	-7	3.6*	116	88	21
CCCC(=O)c1ccc(N2CCCCC2)c(F)c1	-34	51	1.8	130*	102	5
CCN(CC)C(=O)COc1ccc(-c2ccccc2)cc1	-35	33	2	132*	93	10
Cc1cccc(N(CC(=O)N/N=C/c2ccc(OCC(=O)NCc3ccco3)cc2)S(C)(=O)=O)c1C	12	0	1.2	89	93	7
N/C(=N\OC(=O)c1cccc(Cl)c1)c1cccnc1	-16	75	2.6	115	101	4
COc1cc(C(=S)N2CCCC2)ccc1OC(=O)c1ccc(Cl)cc1[N+](=O)[O-]	6	9	1.2	95	90	15
CCn1cc(CNC(=O)c2cc(COc3ccc(F)cc3Cl)on2)cn1	14	1	1.1	86	81	27
COCn1c(-c2ccc(OC)c(OC)c2)nc2ccccc21	-35	73	1.8	132*	92	12
Cc1cc(/C=C2\NC(=O)N(Cc3ccc(Cl)cc3)C2=O)c(C)n1C	6	4	1.2	94	139*	-50
Cc1nn(-c2nc3ccccc3[nH]2)c(N)c1-c1ccc(Cl)cc1	-16	106	1.9	114	109	-9
COc1cc(SC#N)ccc1N=Cc1c(C)[nH]n(-c2ccc(C)c(C)c2)c1=O	5	nt	1	96	100	1
CC(=O)NC(=S)Nc1ccc(-c2nc3ccc(C)cc3s2)cc1	-27	110	3.7*	125	106	1
CN1CCN(NC(=O)CN2C(=O)/C(=C/c3ccccc3Cl)SC2=S)CC1	4	9	1	96	94	14
C=C(C)CSc1nnc(-c2ccc(OC)c(OC)c2)n1N	1	5	2.2	99	90	19
COc1cccc(C(=O)Oc2ccccc2/C=C\C(=O)c2cc3ccccc3o2)c1	4	61	21*	97	105	-3
SMILES	STAT1 inh	APP 5'UTR act	NF-kB neuron act	STAT1 act	STAT3 activator	STAT3 inh
COc1ccc(-c2nnc(SCC#N)o2)cc1	-4	-7	1.5	104	89	17
O=C(Nc1nccs1)c1ccc(-c2ccc(Cl)cc2)o1	-41	133	6.1*	138*	90	16
OCC1CCCN(C(=S)Nc2ccc(Oc3ccccc3)cc2)C1 (centres undefined)	-54	69	2.4	147*	109	-6
Cc1ccc(NC(=O)CSCc2ccco2)cc1	-31	32	2	129*	103	6
O=S(=O)(c1cccc(-c2cn3cccnc3n2)c1)N1CCOCC1	7	2	1.2	94	98	9
CCn1ncc(C(=O)Nc2cccc(Cl)c2)c1C	-47	86	2.4	144*	115	-17
O=C(NCc1cccs1)C1CCC(CNS(=O)(=O)c2ccccc2)CC1 (centres undefined)	8	7	1.3	94	97	8
N#Cc1ccccc1NC(=O)c1ccc(-c2ccccc2Cl)o1	-46	45	2.1	138*	94	8
Fc1ccccc1CSc1nnc(-c2ccccc2)o1	-49	139*	5*	145*	103	1
CCOC(=O)N1CCC(NS(=O)(=O)c2ccc3c(c2)C(C)(C)C(=O)N3C)CC1	1	-5	1	99	96	7
COc1cc2nc(C3CCC3)n(NC(=O)C3CCCC(OC)C3)c(=O)c2cc1OC (centres undefined)	nt	nt	1	nt	nt	nt
Cc1cc(N2CCCCC2)n2ncc(-c3ccc(Cl)cc3)c2n1	-43	38	1.1	139*	121	-22
CCOC(=O)N1CCC(N(CCN(C)C)C(=S)Nc2cccc(Cl)c2)CC1	2	10	0.9	97	105	7
Cc1ccc(S(=O)(=O)Nc2nc(C)cc(NCCN)n2)cc1	-2	2	1.2	102	104	1
O=C(O)CSC1c2ccccc2C(=O)N1c1ccccc1 (centres undefined)	-1	0	1	101	104	-2
CCOC(=O)c1cc2c(n(-c3ccc(Cl)cc3)c1=O)CCCC2=O	-4	-4	1.2	103	97	6
O=C(/C=C\c1ccco1)c1ccc(NC(=O)c2ccco2)cc1	-30	132	2.3	126	106	-2
COc1cc(SC)ccc1C(=O)Nc1ccc(Cl)cn1	80*	148*	1.4	26	18	100*
COc1ccc2cc(C#N)c(SCC(=O)NNC(=O)Cc3ccccc3)nc2c1	3	-1	0.97	98	103	4
Cc1ccc(N=Nc2c(C)[nH]n(C(N)=S)c2=O)cc1C	-15	96	4.8*	113	120	-24
Cc1n[nH]c(C)c1S(=O)(=O)N1CCCC(C(=O)NCc2ccccc2Cl)C1 (centres undefined)	6	1	0.87	94	102	2
NC(=O)COc1ccc(C2c3c(oc4ccccc4c3=O)C(=O)N2CC2CCCO2)cc1 (centres undefined)	7	nt	0.89	93	105	0
Cc1cccc(NC(=O)c2cccc(NS(=O)(=O)c3ccc(Cl)cc3)c2)c1	5	10	1.1	96	103	4
CCOC(=O)c1c(C)[nH]c(C(=O)COC(=O)C2CC2C)c1C (centres undefined)	-56	180*	4.1*	150*	90	17
Cc1ccccc1C(=O)N/N=C/c1ccccn1	-41	31	1.7	136*	105	-1
O=C(COc1ccc2c(c1)CCC2)N1CCc2ccccc21	-37	93	2.7	134*	106	3
